The nature of series [1]: folding enthalpy; higher = less favourable; fluorescence melt of hairpins on a sequencing array, two-state fit. To be noted: sodium 0.088 M. An outline of the steps: (§1)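 Melting temperature and folding enthalpy were derived from bootstrapped two-state fits. The fitted temperatures were raised by 9.35 °C to agree with UV melts, and four replicates were combined by inverse variance. The underlying data were Cy3 fluorescence images of library hairpins, with annealed Cy3 and quencher oligos, on a sequenced MiSeq flow cell in 50 mM Na-HEPES pH 8.0, 25 mM NaCl, taken in 2.5 °C steps up to 60 °C, normalised to pre-quench Cy3 and to control constructs.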

Series [2] can be described thus: melting temperature; fluorescence melt of hairpins on a sequencing array, two-state fit, raised by 9.35 °C to match UV melts. To be noted: sodium 0.088 M. The gist of the method:
as §1

Among the data in the array DNA melting data of Ke et al. (doi:10.1101/2024.01.08.574731) are folding enthalpy and Tm values, retold here.

In the case of GATCGACTGATCGATC ((((((....)))))), the folding enthalpy in series [1] was -30.5 kcal/mol. The Tm in series [2] turned out to be 50.9 °C.
On to GCCCCCGAAAGGGGAGGC ((((((....)))..))), for which, in series [1], the folding enthalpy was -13.8 kcal/mol. Also, the Tm in series [2] stood at 59.9 °C.
For GGCTTCGAAAGAAGCGCC ((((((....)))..))) the same measures were -9.54 kcal/mol and 57 °C.
Taken in the same sequence, the figures for GGGATACCGAAAGGTCCC (((..(((....)))))) were -17.4 kcal/mol and 45.2 °C.
Regarding GATCTTGGCAAGATC ((((((...)))))), the folding enthalpy in series [1] is -46.1 kcal/mol. Besides, the Tm in series [2] stood at 48.2 °C.
Taken in the same sequence, the figures for GATTAGGGAAACCTAATC (((((((....))))))) were -45.1 kcal/mol and 50.3 °C.
Turning to GATCCGATGCGGATC ((((((...)))))), in series [1], the folding enthalpy was -31 kcal/mol. In series [2], the Tm was found to be 57.7 °C.
For GACTGTGGAAACACAGCC (.(((((....))))).) the same measures were -13.7 kcal/mol and 43.7 °C.
In the case of GTTATATCGAAAGATAAC (((..(((....)))))), in series [1], the folding enthalpy was -11.2 kcal/mol. Moreover, the Tm in series [2] was 27.7 °C.
GTTAGGCGAAAGCCCAAC (((.(((....))).))): the folding enthalpy in series [1] is -13.8 kcal/mol. Moreover, the Tm in series [2] was 37.2 °C.
For GCTTGGGGAAACTCAGGC ((.((.(....).)).)) the same measures were -18.2 kcal/mol and 36.6 °C.
As for GTGGCGCGAAAGCGCAC (((.(((....)))))), the folding enthalpy in series [1] is -8.04 kcal/mol. Besides, the Tm in series [2] worked out at 57.6 °C.
For GATCTTACCCAAGATC ((((((....)))))) the same measures were -26.2 kcal/mol and 42.1 °C.
As to GCACGGCGAAAGCAATGC (((..((....))..))), the folding enthalpy in series [1] was -15.5 kcal/mol. In series [2], the Tm is 39.1 °C.
On to GTTGCGCGAAAGCGAAAC (((.(((....))).))), for which the folding enthalpy in series [1] is -27.8 kcal/mol. Moreover, the Tm in series [2] worked out at 59.5 °C.
As to GATCGCCCACGCGATC ((((((....)))))), the folding enthalpy in series [1] is -35 kcal/mol. Also, in series [2], the Tm came out at 68.1 °C.
Taken in the same sequence, the figures for GATCTGGCGGCAGATC ((((((....)))))) were -53.2 kcal/mol and 53.3 °C.
Regarding GATAGGACGAAAGTCATC (((..(((....)))))), in series [1], the folding enthalpy is -7.28 kcal/mol. In addition, the Tm in series [2] is 25.2 °C.
Consider GTACATGGAAACATGCAC ((.((((....)))).)), for which the folding enthalpy in series [1] was -22.7 kcal/mol. Moreover, the Tm in series [2] amounted to 39.2 °C.
On to GTTTCAGAAATGAAAC ((((((....)))))), for which the folding enthalpy in series [1] was -27.3 kcal/mol. Further, the Tm in series [2] amounted to 47.2 °C.
For GCGGGACTCCGC ((((....)))) the same measures were -27.3 kcal/mol and 67.7 °C.
For the sequence GGGGGAGGAAACCCCCCC (((((.(....).))))), in series [1], the folding enthalpy was -20.1 kcal/mol. Further, the Tm in series [2] turned out to be 55.1 °C.
For GATCCTCATCAGGATC ((((((....)))))) the same measures were -37 kcal/mol and 49.7 °C.
For GTGGCTGGAAACAGCCGC (.(((((....))))).) the same measures were -17.4 kcal/mol and 63 °C.
Taken in the same sequence, the figures for GCGAGGCGAAAGCGACGC (((..((....))..))) were -25.4 kcal/mol and 62.1 °C.
Consider GCTTCGCGAAAGCGGGGC ((..(((....)))..)), for which the folding enthalpy in series [1] is -18.5 kcal/mol. Further, the Tm in series [2] came to 57.9 °C.
For GATCGGGGAAACCCGATC (((((((....))))))) the same measures were -42.5 kcal/mol and 69 °C.
For GTAGACGAAAGTCTATAC ((((((....)))..))) the same measures were -12.2 kcal/mol and 42.6 °C.
Taken in the same sequence, the figures for GATCTCTTTGGAGATC ((((((....)))))) were -44.5 kcal/mol and 55.1 °C.
As for GGCACCGAAAGGTCCGCC ((((((....)))..))), the folding enthalpy in series [1] was -20.4 kcal/mol. In addition, the Tm in series [2] stood at 55.2 °C.
Taken in the same sequence, the figures for GCTCTTCGAAAGAAAGC (((.(((....)))))) were -20.6 kcal/mol and 36.1 °C.
Turning to GATCACCTTGGTGATC ((((((....)))))), in series [1], the folding enthalpy was -37.2 kcal/mol. Moreover, the Tm in series [2] was found to be 67 °C.
Regarding GCTACCGAAAGGTAAAGC ((((((....)))..))), in series [1], the folding enthalpy is -19.8 kcal/mol. For the same sequence, the Tm in series [2] worked out at 46.8 °C.
Taken in the same sequence, the figures for GCCATTGGAAACAATGAC (.(((((....))))).) were -19.1 kcal/mol and 38.8 °C.
With GCGGCGCCGAAAGGCCGC (((..(((....)))))), the folding enthalpy in series [1] was -14.3 kcal/mol. In addition, the Tm in series [2] amounted to 67.2 °C.
Taken in the same sequence, the figures for CGTAACGGAAACGTGACG (((.(((....))).))) were -47 kcal/mol and 49.6 °C.
Consider GTGCTCACGAAAGTGCAC (((..(((....)))))), for which the folding enthalpy in series [1] is -19.9 kcal/mol. Further, the Tm in series [2] turned out to be 48.3 °C.
For GATGGCCGAAAGGCAATC (((.(((....))).))) the same measures were -20.9 kcal/mol and 57.3 °C.
Taken in the same sequence, the figures for GGGCACGAAAGTGGACCC ((((((....)))..))) were -17.9 kcal/mol and 53.6 °C.
For the sequence GCGATAATCGC ((((...)))), the folding enthalpy in series [1] is -20.7 kcal/mol. Also, in series [2], the Tm came out at 44.4 °C.
For GATCCTATTTAGGATC ((((((....)))))) the same measures were -40.6 kcal/mol and 54.4 °C.
As for GGTATAGGAAACTATATC (.(((((....))))).), the folding enthalpy in series [1] was -17.1 kcal/mol. The Tm in series [2] is 31.2 °C.
For GTAGTGGGAAACCACCAC ((.((((....)))).)) the same measures were -16.3 kcal/mol and 33.5 °C.
For GCTGTAGGAAACTGCAGC ((((.((....)).)))) the same measures were -43.3 kcal/mol and 52.6 °C.
For GCAAACCGAAAGGTGTGC (((.(((....))).))) the same measures were -37.6 kcal/mol and 57.3 °C.
Take GCTCTCGAAAGAGCGAGC ((((((....)))..))): in series [1], the folding enthalpy was -15.1 kcal/mol. Further, in series [2], the Tm came to 49.3 °C.
Taken in the same sequence, the figures for GATCAGAATGCTGATC ((((((....)))))) were -28.1 kcal/mol and 47 °C.
Consider GCTTCCGAAAGGACAGC ((((((....))).))), for which the folding enthalpy in series [1] is -24.4 kcal/mol. For the same sequence, in series [2], the Tm worked out at 47.8 °C.
For the sequence ACCATGAAAATGGT (((((....))))), the folding enthalpy in series [1] was -20.3 kcal/mol. For the same sequence, in series [2], the Tm is 46.6 °C.
As to GATCGTCAGACGATC ((((((...)))))), the folding enthalpy in series [1] was -35.2 kcal/mol. Also, the Tm in series [2] came out at 52.5 °C.
Taken in the same sequence, the figures for GATCATTTCAATGATC ((((((....)))))) were -42.2 kcal/mol and 52.3 °C.
Taken in the same sequence, the figures for GCCGACACGAAAGTGGGC (((..(((....)))))) were -24.5 kcal/mol and 53.1 °C.
Take GAAAGCGAAAGCTGGTTC ((((((....)))..))): the folding enthalpy in series [1] is -9.59 kcal/mol. In addition, the Tm in series [2] came out at 29.3 °C.
For GTGGACGGAAACGTCTAC ((.((((....)))).)) the same measures were -24.9 kcal/mol and 52.2 °C.
GCGGCGACCCGC ((((....)))): the folding enthalpy in series [1] is -15.4 kcal/mol. Besides, in series [2], the Tm is 57.3 °C.
In the case of GTAGATCGAAAGATGTAC (((.(((....))).))), the folding enthalpy in series [1] is -31.6 kcal/mol. Also, the Tm in series [2] stood at 42.6 °C.
